Laboratory results reported in ChEMBL document CHEMBL1821698, “Synthesis and biological activities of (R)- and (S)-N-(4-Methoxyphenyl)-N,2,6-trimethyl-6,7-dihydro-5H-cyclopenta[d]pyrimidin-4-aminium chloride as potent cytotoxic antitubulin agents” (J Med Chem, 2011).
pEC50, pIC50: −log10 of the molar value. The source made the active and inactive calls. The rule behind the calls is not given here.

Columns and labels:
MDA-MB-435 [1] = assay: Antiproliferative activity against human MDA-MB-435 cells by SRB assay; type: functional, cell-based
In short: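 SRB assay on drug-sensitive MDA-MB-435 cells; IC50 is the concentration giving 50% inhibition of proliferation, n = 3.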

tubulin (Bos taurus) [2] = assay: Displacement of [3H]colchicine from bovine brain tubulin at 5 uM
SK-OV-3 [3] = assay: Antiproliferative activity against MDR-1-6/6 overexpressing human SKOV3 cells; type: functional, cell-based
MDA-MB-435 [4] = assay: Cell cycle arrest in human MDA-MB-435 cells assessed as accumulation of cells at G2/M phase at 3 times IC50 after 18 hrs by flow cytometry; type: functional
SK-OV-3 [5] = assay: Antiproliferative activity against human SKOV3 cells; type: functional, cell-based
tubulin (Bos taurus) [6] = assay: Displacement of [3H]colchicine from bovine brain tubulin using purified tubulin at 1 uM
[7] = Inhibition of microtubule polymerization in A-10 cells; conditions: A10
SK-OV-3 [8] = assay: Relative resistance ratio of IC50 for MDR-1-6/6 overexpressing human SKOV3 cells to IC50 for human SKOV3 cells; type: functional
HeLa [9] = assay: Antiproliferative activity against beta3-tubulin overexpressing human HeLa cells; type: functional, cell-based
HeLa [10] = assay: Antiproliferative activity against human HeLa cells; type: functional, cell-based
[11] = Ratio of EC50 for microtubule depolymerization in A-10 cells to IC50 for human MDA-MB-435 cells
[12] = Inhibition of bovine brain tubulin assembly
MDA-MB-435 [13] = assay: Cell cycle arrest in human MDA-MB-435 cells assessed as accumulation of cells at subG1 phase at 3 times IC50 after 18 hrs by flow cytometry; type: functional, cell-based
HeLa [14] = assay: Relative resistance ratio of IC50 for beta3-tubulin overexpressing human HeLa cells to IC50 for human HeLa cells; type: functional

SMILES | pIC50 (MDA-MB-435 [1]) | pIC50 (SK-OV-3 [3]) | pIC50 (SK-OV-3 [5]) | pEC50 [7] | pIC50 (HeLa [9]) | pIC50 (HeLa [10]) | pIC50 [12] | inhibition (tubulin (Bos taurus) [2]) | Activity (MDA-MB-435 [4]) | inhibition (tubulin (Bos taurus) [6]) | Ratio IC50 (SK-OV-3 [8]) | Ratio [11] | Activity (MDA-MB-435 [13]) | Ratio IC50 (HeLa [14])
COc1ccc(/C=C\c2cc(OC)c(OC)c(OC)c2)cc1O [COMBRETASTATIN A4] | 8.47 | 7.66 | 8.22 | 7.89 |  |  |  | 98% | 88.4% | 85% |  |  |  | 
CC(=O)O[C@H]1C(=O)[C@@]2(C)[C@H]([C@H](OC(=O)c3ccccc3)[C@]3(O)C[C@H](OC(=O)[C@H](O)[C@@H](NC(=O)c4ccccc4)c4ccccc4)C(C)=C1C3(C)C)[C@]1(OC(C)=O)CO[C@@H]1C[C@@H]2O [PACLITAXEL] |  | 5.31 | 8.53 |  |  |  |  |  |  |  |  |  |  | 

Continued, in another order:

pIC50 (MDA-MB-435 [1]) | pIC50 (SK-OV-3 [3]) | pIC50 (SK-OV-3 [5]) | pEC50 [7] | pIC50 (HeLa [9]) | pIC50 (HeLa [10]) | pIC50 [12] | SMILES | inhibition (tubulin (Bos taurus) [2]) | Activity (MDA-MB-435 [4]) | inhibition (tubulin (Bos taurus) [6]) | Ratio IC50 (SK-OV-3 [8]) | Ratio [11] | Activity (MDA-MB-435 [13]) | Ratio IC50 (HeLa [14])
7.77 | 7.22 | 7.46 | 7.25 | 7.62 | 7.43 | 5.82 | COc1ccc(N(C)c2nc(C)nc3c2CC(C)C3)cc1.Cl (racemic) | 87% | 65.9% | 59% | 1.8 | 3 | Active | 0.6
7.92 | 7.20 | 7.79 | 7.64 | 7.88 | 7.72 | 5.89 | COc1ccc(N(C)c2nc(C)nc3c2C[C@H](C)C3)cc1.Cl | 93% | 49.2% | 70% | 3.8 | 2 | Active | 0.7
7.29 | 6.92 | 7.07 | 6.56 | 7.17 | 7.03 | 5.68 | COc1ccc(N(C)c2nc(C)nc3c2C[C@@H](C)C3)cc1.Cl | 77% | 91.4% | 37% | 1.4 | 5 |  | 0.7
